Measurements taken from ChEMBL document CHEMBL3745658, “An Orally Bioavailable, Indole-3-glyoxylamide Based Series of Tubulin Polymerization Inhibitors Showing Tumor Growth Inhibition in a Mouse Xenograft Model of Head and Neck Cancer” (J Med Chem, 2015).
Values after ≈ are worked out from the molar mass of the structure shown. Active and inactive are the calls of the source. No cut-off for these calls is given here.

What was measured:
SK-MEL-28 = experiment: Cytotoxicity against human SK-MEL-28 cells assessed as reduction in cell viability after 72 hrs by MTT assay; format: functional, cell-based
Outline: (§1)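 Cells plated at an appropriate density and left 24 h to attach, then dosed in triplicate with compound diluted from 10 mM DMSO stocks into full growth medium (added at 2× final concentration). After 72 h, cells PBS-washed and given MTT (0.5 mg/mL in PBS) for 45−60 min. Formazan dissolved in 0.1 M HCl/2-propanol, A570 read (650 nm reference). Viability normalised to DMSO control; LC50 by nonlinear regression.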

FaDu [1] = experiment: Cytotoxicity against human FADU multicellular tumor spheroid assessed as effect on normal spheroid growth at 1 uM incubated for 2 to 3 days by light microscop; format: cell-based
Outline: (§2)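 FaDu monoculture spheroids were dosed once and imaged at 0, 2, 4 and 7 days after dosing. Fragmentation and growth were judged against untreated spheroids.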

Tubulin (Sus scrofa) [2] = target: T1, Tubulin (Sus scrofa) (UniProt P02554+P02550); experiment: Displacement of [3H]-paclitaxel from biotinylated porcine tubulin after 25 mins by competitive binding assay; format: protein assay
Outline: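 Biotinylated porcine tubulin precoupled to SPA beads for 30 min at 4 °C, then 0.05 μM [3H]-paclitaxel and test compound added in G-PEM with 1 mM GTP, 3% DMSO, duplicate wells, 25 min at rt. Nonspecific binding taken with 1000-fold unlabeled excess. IC50 from seven-point semilog curves, four-parameter fit.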

Tubulin [3] = target: T2, Tubulin (Sus scrofa, UniProt P02554+P02550); experiment: Inhibition of porcine brain tubulin polymerization assessed as reduction in GTP-induced microtubule assembly after 60 mins by OD340 method
[4] = Efflux ratio of apparent permeability from basolateral to apical side over apical to basolateral side in human Caco2 cells; conditions: Caco-2
MES-SA = experiment: Cytotoxicity against human MES-SA cells assessed as reduction in cell viability after 72 hrs by MTT assay; format: functional, cell-based; outline: as §1
FaDu [5] = experiment: Cytotoxicity against human FADU multicellular tumor spheroid assessed as induction of spheroid disruption incubated for 7 days by light microscopy; format: functional, cell-based; conditions: for EC50: 168 h
Outline: (§3)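 Monocultured FaDu spheroids dosed over a concentration range and imaged at 0, 2, 4 and 7 days post-dosing. Volume followed over time, fragmentation scored at the 7-day end point, and EC50 for disruption derived from 7-day dose–response plots. Two independent experiments, mean ± SEM.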

FaDu [6] = experiment: Cytotoxicity against human FADU cells assessed as reduction in cell viability after 72 hrs by MTT assay; format: functional; conditions: read-out: LC50 (the source's name)
SH-SY5Y = experiment: Cytotoxicity against human SH-SY5Y cells assessed as reduction in cell viability after 72 hrs by MTT assay; format: functional, cell-based; outline: as §1
FaDu [7] = experiment: Cytotoxicity against human FADU multicellular tumor spheroid assessed as dispersion of cells from the spheroid at 1 uM incubated for 2 to 7 days by light microscopy; format: functional, cell-based; outline: as §2
Tubulin (Sus scrofa) [8] = target: T1, Tubulin (Sus scrofa); experiment: Displacement of [3H]-vinblastine from biotinylated porcine tubulin after 15 mins by competitive binding assay; format: protein assay
Outline: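 Biotinylated porcine tubulin, 0.2 μM [3H]-vinblastine, SPA beads and test compound combined together in G-PEM with 1 mM GTP, 3% DMSO, duplicate wells, 15 min at rt before counting. Nonspecific binding taken with 1000-fold unlabeled excess. IC50 from seven-point semilog curves, four-parameter fit.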

FaDu [9] = experiment: Antitumor activity against human FADU cells xenografted in CD-1 mouse assessed as inhibition of tumor growth at 10 mg/kg, po qd for 10 days measured at 13 and 15 days; format: functional, organism-based
Outline: (§4)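 FaDu xenografts established in mice before dosing; compound given by oral gavage once daily for 10 days. Tumor volume was followed over time and compared with a vehicle control group, with significance assessed at days 3, 6, 9, 13 and 15. Body weight and survival were also recorded.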

FaDu [10] = experiment: Induction of microtubule disruption in human FADU cells assessed as multipolarization of spindle at 30 nM after 24 hrs by immunofluorescence staining method; format: functional, cell-based
Outline: (§5)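 FaDu cells grown on coverslips (15000/well) for 24 h, then exposed to compound for 24 h. Unassembled tubulin was extracted with PHEM/0.5% Triton X-100/10 μM paclitaxel for 3 min. Cells were fixed in PHEM with 8% paraformaldehyde and 0.3% glutaraldehyde on ice, blocked, then stained with FITC anti-α-tubulin (DM1A) and DAPI. Confocal z-stacks were taken at 100×.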

[11] = Apparent permeability from apical to basolateral side in human Caco2 cells at 10 uM at pH 7.4 after 60 mins by mass spectrometry; conditions: Caco-2, pH 7.4
[12] = Solubility in 2% DMSO containing 50 mM potassium phosphate buffer solution pH 7.4 at 10 uM by dynamic light scattering method; conditions: pH 7.4, 10 µM
[13] = Metabolic stability in CD-1 mouse liver microsomes assessed as half life at 1 uM preincubated for 5 mins before addition of NADPH by LC-MS/MS method; format: ADME
[14] = Solubility in 2% DMSO containing 50 mM potassium phosphate buffer solution at pH 7.4 by dynamic light scattering method; conditions: 50 mM potassium phosphate buffer with 2% DMSO
FaDu [15] = experiment: Cell cycle arrest in human FADU cells assessed as accumulation at G2/M phase after 24 hrs by propidium iodide staining-based flow cytometry; format: functional
Outline: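 FaDu cells seeded at 10^5/well, attached overnight, then exposed to compound in full growth medium at 37 °C for 24 h. Cells were trypsinized, fixed in ice-cold 70% ethanol, treated with RNase A (100 μg/mL), stained overnight in the dark with propidium iodide (50 μg/mL), and analysed by flow cytometry with at least 10000 events per sample.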

Tubulin [16] = target: T2, Tubulin; experiment: (§6) Displacement of [3H]-colchicine from biotinylated porcine tubulin after 2 hrs by competitive binding assay; format: protein assay
Outline: (§7)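 Biotinylated porcine tubulin (750 ng/well) with 0.1 μM [3H]-colchicine and test compound in G-PEM with 1 mM GTP, 3% DMSO, duplicate wells, 2 h at 37 °C. Streptavidin SPA beads then added for 45 min at 37 °C. Nonspecific binding taken with 1000-fold unlabeled excess. IC50 from seven-point semilog curves, four-parameter fit.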

FaDu [17] = experiment: Antitumor activity against human FADU cells xenografted in CD-1 mouse assessed as inhibition of tumor growth at 10 mg/kg, po qd for 10 days measured at 3 to 9 days; format: functional, organism-based; outline: as §4
SCC-4 = experiment: Cytotoxicity against human SCC4 cells assessed as reduction in cell viability after 72 hrs by MTT assay; format: functional, cell-based; outline: as §1
FaDu [18] = experiment: Selectivity index, ratio of EC50 for cell cycle arrest in human FADU cells to LC50 for cytotoxicity against human FADU cells; format: functional
Outline: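 G2/M arrest EC50 came from a 24 h dose–response of propidium iodide flow cytometry in FaDu cells. It was compared with the LC50 from a 72 h MTT assay in FaDu cells (triplicate wells, A570, viability relative to DMSO, nonlinear regression).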

MES-SA/Dx5 = experiment: Cytotoxicity against multidrug resistant human MES-SA/Dx5 cells assessed as reduction in cell viability after 72 hrs by MTT assay; format: functional, cell-based; outline: as §1
FaDu [19] = experiment: Induction of microtubule disruption in human FADU cells at 150 nM after 24 hrs by immunofluorescence staining method; format: functional, cell-based; outline: as §5
[20] = Solubility in 2% DMSO containing 50 mM potassium phosphate buffer solution pH 7.4 at 1 uM by dynamic light scattering method; format: physicochemical; conditions: pH 7.4, 1 µM
[21] = Aqueous solubility of the compound by UV-HPLC
FaDu [22] = experiment: Induction of mitotic spindle defects in human FADU cells at 15 nM after 24 hrs by immunofluorescence staining method; format: functional, cell-based
FaDu [23] = experiment: Induction of microtubule disruption in human FADU cells at 50 nM after 24 hrs by immunofluorescence staining method; format: functional, cell-based
FaDu [24] = experiment: Cytotoxicity against human FADU multicellular tumor spheroid assessed as effect on normal spheroid growth at 0.25 uM incubated for 2 to 3 days by light microscopy; format: cell-based; outline: as §3
FaDu [25] = experiment: Cytotoxicity against human FADU multicellular tumor spheroid assessed as dispersion of cells from the spheroid at 0.25 uM incubated for 2 to 7 days by light microscopy; format: functional, cell-based; outline: as §3
FaDu [26] = experiment: Ratio of EC50 for human FADU multicellular tumor spheroid to LC50 for human FADU cells; format: functional
Outline: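 FaDu spheroids were dosed over a range of concentrations, and spheroid volume was measured at the 7-day endpoint. EC50 for disruption came from dose–response plots, combining two independent experiments. This was compared with the 72 h monolayer MTT LC50 (triplicate wells, nonlinear regression, viability relative to DMSO).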

Tubulin (Sus scrofa) [27] = target: T1, Tubulin (Sus scrofa); experiment: as §6; format: protein assay; outline: as §7
Tubulin (Sus scrofa) [28] = target: T1, Tubulin (Sus scrofa); experiment: Potency index, ratio of vincristine IC50 to docetaxel IC50 for displacement of [3H]-paclitaxel from biotinylated porcine tubulin; format: protein assay
FaDu [29] = experiment: Induction of microtubule disruption in human FADU cells at 250 nM after 24 hrs by immunofluorescence staining method; format: functional, cell-based
FaDu [30] = experiment: Cytotoxicity against human FADU multicellular tumor spheroid assessed as reduction of spheroid volume by light microscopy; format: functional, cell-based; outline: as §3
FaDu [31] = experiment: Antitumor activity against human FADU cells xenografted in CD-1 mouse assessed as tumor volume recovery at 10 mg/kg, po qd for 10 days measured between 6 and 9 days; format: functional, organism-based
Outline: (§8)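 FaDu xenografts established in mice, then test agent given by oral gavage once daily for 10 days; tumor volume followed against an untreated control group, with significance assessed at days 3, 6, 9, 13 and 15.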

FaDu [32] = experiment: Induction of microtubule disruption in human FADU cells assessed as multipolarization of spindle at 50 nM after 24 hrs by immunofluorescence staining method; format: functional, cell-based
[33] = Apparent permeability from apical to basolateral side in human Caco2 cells assessed as drug recovery at 10 uM at pH 7.4 after 60 mins by mass spectrometry; format: ADME, cell-based; conditions: Caco-2, pH 7.4, read-out: Drug recovery
FaDu [34] = experiment: Antitumor activity against human FADU cells xenografted in CD-1 mouse assessed as inhibition of tumor growth at 10 to 20 mg/kg, po qd for 10 days measured at 3 to 9 days; format: functional, organism-based; outline: as §8

Compound	Activity (SK-MEL-28)	Activity (FaDu [1])	Activity (Tubulin (Sus scrofa) [2])	IC50 (Tubulin [3])	efflux ratio [4]	Activity (MES-SA)	EC50 (FaDu [5])	CC50 (FaDu [6])	Activity (SH-SY5Y)	Activity (FaDu [7])	Activity (Tubulin (Sus scrofa) [8])	Papp A→B at 1 h, 10 µM [11]	solubility [12]	half-life at 1 µM [13]	solubility kinetic [14]	Activity (FaDu [15])	IC50 (Tubulin [16])	Activity (SCC-4)	Activity (MES-SA/Dx5)	solubility [21]	also measured
COc1ccc(NC(=O)C(=O)c2cn(CC3CCCO3)c3ccccc23)cn1 (stereo not given)	Active	Non-toxic	inactive	8300 nM	0.7	Active	77 nM	31 nM	Active	Active	Active	35 ×10⁻⁶ cm/s	soluble	34 min	10 µM (≈ 3.79 µg/mL)	Dose-dependent effect	420 nM	Active	Active	–	Activity (FaDu [9]): Active; Activity (FaDu [10]): Active; EC50 (FaDu [15]): 160 nM; TGI (FaDu [17]): Active; Ratio (FaDu [18]): 5; Activity (FaDu [19]): Active
O=C(Nc1ccncc1)C(=O)c1cn(Cc2ccc(Cl)cc2)c2ccccc12 [INDIBULIN]	Active	–	–	–	–	Active	–	32 nM	Active	–	–	–	Insoluble	–	–	–	–	Active	Active	≤ 1 µM	solubility [20]: Insoluble
COc1ccc(NC(=O)C(=O)c2cn(C(C)C)c3ccccc23)cn1	–	–	inactive	14900 nM	1.4	–	–	85 nM	–	–	Active	19.8 ×10⁻⁶ cm/s	soluble	5 min	20 µM (≈ 6.75 µg/mL)	–	1600 nM	–	–	10 µM (≈ 3.37 µg/mL)	–
COCC(C)n1cc(C(=O)C(=O)Nc2ccc(OC)nc2)c2ccccc21 (stereo not given)	Active	–	inactive	3900 nM	1.1	Active	39 nM	12 nM	Active	–	inactive	33.6 ×10⁻⁶ cm/s	soluble	16 min	40 µM (≈ 14.7 µg/mL)	–	160 nM	Active	Active	10 µM (≈ 3.67 µg/mL)	Activity (FaDu [22]): Active; Activity (FaDu [23]): Active; Activity (FaDu [24]): Non-toxic; Activity (FaDu [25]): Active; Ratio (FaDu [26]): 3
CC[C@]1(O)C[C@H]2CN(CCc3c([nH]c4ccccc34)[C@@](C(=O)OC)(c3cc4c(cc3OC)N(C=O)[C@H]3[C@@](O)(C(=O)OC)[C@H](OC(C)=O)[C@]5(CC)C=CCN6CC[C@]43[C@@H]65)C2)C1	–	–	Active	–	–	–	–	–	–	–	Active	–	–	–	–	–	–	–	–	–	Activity (Tubulin (Sus scrofa) [27]): inactive; Ratio IC50 (Tubulin (Sus scrofa) [28]): 2
COCCn1cc(C(=O)C(=O)Nc2ccc(OC(C)C)nc2)c2ccccc21	Active	Non-toxic	inactive	6600 nM	0.9	Active	113 nM	55 nM	Active	Active	Active	15.2 ×10⁻⁶ cm/s	soluble	99 min	10 µM (≈ 3.81 µg/mL)	Dose-dependent effect	500 nM	Active	Active	–	Activity (FaDu [5]): Dose-dependent effect; Activity (FaDu [29]): Active; Activity (FaDu [30]): Dose-dependent effect; Ratio (FaDu [26]): 2; TGI (FaDu [31]): inactive; EC50 (FaDu [15]): 90 nM; Activity (FaDu [32]): Active; Ratio (FaDu [18]): 2; recovery at 1 h, 10 µM [33]: < 50%; TGI (FaDu [34]): Active
